Measurements reported in article PMC4958579 (Cell chemical biology, 2016).

Columns and labels:
[1] = system: KDM5B and KDM5C; conditions: ref Horton et al., 2016; cited from earlier work
[2] = molecular target: Flag-tagged full-length KDM5A (Homo sapiens, UniProt P29375); experiment: AlphaLISA / AlphaScreen demethylase assay, KDM5A; type: biochemical; conditions: nanomolar enzyme concentration; two independent assays
Outline: (§1)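 Full-length human enzymes, Flag-tagged and purified from Sf21 insect cells, assayed for demethylation by AlphaScreen.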

[3] = molecular target: Flag-tagged full-length KDM5B (Homo sapiens, UniProt Q9UGL1); experiment: AlphaLISA / AlphaScreen demethylase assay, KDM5B; type: biochemical; conditions: nanomolar enzyme concentration; two independent assays
Outline: as §1

[4] = molecular target: Flag-tagged full-length KDM5C (Homo sapiens, UniProt P41229); experiment: AlphaLISA / AlphaScreen demethylase assay, KDM5C; type: biochemical; conditions: nanomolar enzyme concentration; two independent assays
Outline: as §1

[5] = molecular target: full-length KDM6A (Homo sapiens, UniProt O15550); experiment: AlphaScreen demethylase assay, KDM6A; type: biochemical; conditions: at 50 μM, the highest inhibitor concentration tested
Outline: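 Full-length KDM6A demethylase activity measured by AlphaScreen with test compound up to 50 μM, the highest concentration tested. Two independent experiments; average and S.E. reported.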

[6] = molecular target: KDM6B catalytic domain (residues 1043-1682) (Homo sapiens, UniProt O15054); experiment: AlphaScreen demethylase assay, KDM6B; type: biochemical; conditions: at 50 μM, the highest inhibitor concentration tested
Outline: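 Purified KDM6B catalytic domain (residues 1043-1682) was assayed by AlphaScreen for demethylase activity across a test-compound concentration series, with 50 μM the highest concentration tested. IC50 was averaged from 4 independent experiments, with S.E.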

[7] = system: KDM4A catalytic domain (residues 1-350); experiment: Demethylase inhibition, KDM4A catalytic domain; type: biochemical
[8] = system: MCF7 cells; experiment: Western blot of global histone methylation, MCF7; type: cell-based, human; conditions: 5 μM, 3 days
Outline: (§2)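 Cells were exposed to DMSO or 5 μM test compound for 3 days and histone marks detected by western blot. Fold is H3K4me3 band intensity over total H3, normalized to the DMSO control. Data are from biological duplicate experiments, each run in duplicate.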

[9] = system: MDA-MB-231 cells; experiment: Western blot of global histone methylation, MDA-MB-231; type: cell-based, human; conditions: 5 μM, 3 days
Outline: as §2

[10] = system: MCF7 cells; experiment: Colony formation assay, MCF7; type: cell-based, human; conditions: 5 μM
Outline: (§3)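 Cells were treated with DMSO or 5 μM test compound and colonies quantified by image intensity. Percent intensity was normalized to the average percent intensity of DMSO-treated cells, with SEM error bars. Data are from biological duplicate experiments, each run in triplicate.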

[11] = system: BT474 cells; experiment: Colony formation assay, BT474; type: cell-based, human; conditions: 5 μM
Outline: as §3

[12] = system: ZR-75-1 cells; experiment: Colony formation assay, ZR-75-1; type: cell-based, human; conditions: 5 μM
Outline: as §3

[13] = system: MDA-MB-231 cells; experiment: Colony formation assay, MDA-MB-231; type: cell-based, human; conditions: 5 μM
Outline: as §3

[14] = system: PC9 lung cancer cells; experiment: Colony formation assay, PC9; type: cell-based, human; conditions: 5 μM
[15] = system: MCF10A immortalized, non-transformed mammary epithelial cells; experiment: Colony formation assay, MCF10A; type: cell-based, human; conditions: 5 μM
[16] = system: MCF7 cells; experiment: Real time RT-PCR of KDM5 target genes, MCF7; type: cell-based, human; conditions: 5 μM for 3 days
Outline: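 MCF7 cells were exposed to DMSO or 5 μM test compound for 3 days. BRCA1, STK6, BUB3, BUB1B, MT1F and MT1H mRNA levels were then quantified by real-time RT-PCR, with SEM error bars.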

Chain of Flag-tagged full-length KDM5B (Q9UGL1 whole entry): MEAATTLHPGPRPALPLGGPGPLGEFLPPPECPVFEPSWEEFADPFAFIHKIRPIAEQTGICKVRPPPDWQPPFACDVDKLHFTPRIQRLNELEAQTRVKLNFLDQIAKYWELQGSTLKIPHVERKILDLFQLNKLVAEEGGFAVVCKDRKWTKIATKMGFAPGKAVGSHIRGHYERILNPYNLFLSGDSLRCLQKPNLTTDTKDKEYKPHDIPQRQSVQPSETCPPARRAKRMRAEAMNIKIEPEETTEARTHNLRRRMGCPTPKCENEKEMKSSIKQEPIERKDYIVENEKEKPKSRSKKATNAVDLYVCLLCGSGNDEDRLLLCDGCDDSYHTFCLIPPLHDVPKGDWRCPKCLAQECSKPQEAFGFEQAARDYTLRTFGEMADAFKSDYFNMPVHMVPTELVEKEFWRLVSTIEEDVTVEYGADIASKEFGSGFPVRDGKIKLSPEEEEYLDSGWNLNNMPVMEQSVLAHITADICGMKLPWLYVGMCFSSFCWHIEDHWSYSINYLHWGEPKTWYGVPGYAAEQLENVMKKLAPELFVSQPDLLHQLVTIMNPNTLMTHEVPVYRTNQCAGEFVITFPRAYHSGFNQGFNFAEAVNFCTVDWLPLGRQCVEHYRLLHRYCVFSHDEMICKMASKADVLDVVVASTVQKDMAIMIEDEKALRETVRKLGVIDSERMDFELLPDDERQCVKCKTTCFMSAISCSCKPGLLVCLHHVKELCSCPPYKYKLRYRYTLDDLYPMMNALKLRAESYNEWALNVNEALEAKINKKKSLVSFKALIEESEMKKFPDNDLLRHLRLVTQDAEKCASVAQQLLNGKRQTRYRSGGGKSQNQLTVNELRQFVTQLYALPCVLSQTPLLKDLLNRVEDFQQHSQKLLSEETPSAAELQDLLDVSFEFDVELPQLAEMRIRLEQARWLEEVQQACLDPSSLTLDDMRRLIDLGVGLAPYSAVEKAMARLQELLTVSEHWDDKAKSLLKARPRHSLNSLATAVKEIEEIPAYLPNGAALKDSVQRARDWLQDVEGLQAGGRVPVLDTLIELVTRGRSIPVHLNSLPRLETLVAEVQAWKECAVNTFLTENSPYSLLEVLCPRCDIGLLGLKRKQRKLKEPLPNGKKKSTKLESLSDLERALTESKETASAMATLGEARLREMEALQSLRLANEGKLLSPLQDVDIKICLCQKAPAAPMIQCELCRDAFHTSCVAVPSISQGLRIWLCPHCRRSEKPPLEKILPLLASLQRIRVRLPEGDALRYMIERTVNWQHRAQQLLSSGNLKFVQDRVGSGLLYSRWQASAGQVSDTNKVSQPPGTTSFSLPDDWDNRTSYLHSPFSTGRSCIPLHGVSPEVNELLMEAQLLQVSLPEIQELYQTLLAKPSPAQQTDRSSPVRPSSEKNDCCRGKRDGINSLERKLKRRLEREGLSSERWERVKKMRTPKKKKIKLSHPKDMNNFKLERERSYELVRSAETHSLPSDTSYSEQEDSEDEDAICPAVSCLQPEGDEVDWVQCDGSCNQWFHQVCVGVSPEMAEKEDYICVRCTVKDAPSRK
Chain of Flag-tagged full-length KDM5A (P29375 whole entry): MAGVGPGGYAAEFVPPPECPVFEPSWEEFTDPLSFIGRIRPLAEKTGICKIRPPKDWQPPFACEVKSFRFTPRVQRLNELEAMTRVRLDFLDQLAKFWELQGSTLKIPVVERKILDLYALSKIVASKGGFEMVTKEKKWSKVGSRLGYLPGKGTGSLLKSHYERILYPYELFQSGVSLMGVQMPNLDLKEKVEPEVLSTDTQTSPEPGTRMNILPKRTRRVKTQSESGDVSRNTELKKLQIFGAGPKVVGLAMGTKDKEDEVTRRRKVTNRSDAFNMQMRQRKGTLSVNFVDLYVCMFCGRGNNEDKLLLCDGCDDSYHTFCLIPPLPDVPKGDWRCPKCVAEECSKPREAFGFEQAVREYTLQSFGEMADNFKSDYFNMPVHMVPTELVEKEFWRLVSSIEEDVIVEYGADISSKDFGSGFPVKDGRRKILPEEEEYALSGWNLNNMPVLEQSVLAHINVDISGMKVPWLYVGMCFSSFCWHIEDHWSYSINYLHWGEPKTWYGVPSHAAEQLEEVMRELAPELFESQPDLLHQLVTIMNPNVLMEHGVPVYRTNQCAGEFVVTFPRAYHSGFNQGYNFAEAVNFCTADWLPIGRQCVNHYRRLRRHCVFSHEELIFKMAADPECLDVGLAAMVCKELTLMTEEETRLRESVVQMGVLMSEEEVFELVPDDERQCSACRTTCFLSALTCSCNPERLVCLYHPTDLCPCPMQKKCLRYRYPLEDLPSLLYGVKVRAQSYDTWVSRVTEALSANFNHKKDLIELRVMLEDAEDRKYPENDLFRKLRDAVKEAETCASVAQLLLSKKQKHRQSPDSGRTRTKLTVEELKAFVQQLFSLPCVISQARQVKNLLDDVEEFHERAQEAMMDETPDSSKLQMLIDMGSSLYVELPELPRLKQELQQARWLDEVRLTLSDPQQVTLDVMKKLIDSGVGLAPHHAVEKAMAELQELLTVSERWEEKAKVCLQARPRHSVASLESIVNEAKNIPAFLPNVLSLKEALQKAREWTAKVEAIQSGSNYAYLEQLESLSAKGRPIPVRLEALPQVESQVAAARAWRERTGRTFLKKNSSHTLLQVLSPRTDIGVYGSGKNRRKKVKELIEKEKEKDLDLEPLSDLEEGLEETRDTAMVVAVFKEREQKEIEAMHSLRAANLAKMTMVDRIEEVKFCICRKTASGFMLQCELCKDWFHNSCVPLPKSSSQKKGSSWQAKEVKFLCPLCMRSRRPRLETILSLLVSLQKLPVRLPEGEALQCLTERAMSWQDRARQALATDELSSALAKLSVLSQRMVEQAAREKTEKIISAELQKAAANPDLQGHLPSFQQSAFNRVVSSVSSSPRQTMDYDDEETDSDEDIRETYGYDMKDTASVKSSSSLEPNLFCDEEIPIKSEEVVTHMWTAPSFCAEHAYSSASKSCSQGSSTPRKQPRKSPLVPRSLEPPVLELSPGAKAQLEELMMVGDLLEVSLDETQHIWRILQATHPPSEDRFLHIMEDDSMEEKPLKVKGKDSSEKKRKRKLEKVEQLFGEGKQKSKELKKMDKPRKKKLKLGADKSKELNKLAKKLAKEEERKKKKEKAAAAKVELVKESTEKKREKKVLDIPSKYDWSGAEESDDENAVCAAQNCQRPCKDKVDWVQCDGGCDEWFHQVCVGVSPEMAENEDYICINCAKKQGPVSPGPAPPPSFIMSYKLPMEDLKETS
Chain of full-length KDM6A (O15550 whole entry, species assumed): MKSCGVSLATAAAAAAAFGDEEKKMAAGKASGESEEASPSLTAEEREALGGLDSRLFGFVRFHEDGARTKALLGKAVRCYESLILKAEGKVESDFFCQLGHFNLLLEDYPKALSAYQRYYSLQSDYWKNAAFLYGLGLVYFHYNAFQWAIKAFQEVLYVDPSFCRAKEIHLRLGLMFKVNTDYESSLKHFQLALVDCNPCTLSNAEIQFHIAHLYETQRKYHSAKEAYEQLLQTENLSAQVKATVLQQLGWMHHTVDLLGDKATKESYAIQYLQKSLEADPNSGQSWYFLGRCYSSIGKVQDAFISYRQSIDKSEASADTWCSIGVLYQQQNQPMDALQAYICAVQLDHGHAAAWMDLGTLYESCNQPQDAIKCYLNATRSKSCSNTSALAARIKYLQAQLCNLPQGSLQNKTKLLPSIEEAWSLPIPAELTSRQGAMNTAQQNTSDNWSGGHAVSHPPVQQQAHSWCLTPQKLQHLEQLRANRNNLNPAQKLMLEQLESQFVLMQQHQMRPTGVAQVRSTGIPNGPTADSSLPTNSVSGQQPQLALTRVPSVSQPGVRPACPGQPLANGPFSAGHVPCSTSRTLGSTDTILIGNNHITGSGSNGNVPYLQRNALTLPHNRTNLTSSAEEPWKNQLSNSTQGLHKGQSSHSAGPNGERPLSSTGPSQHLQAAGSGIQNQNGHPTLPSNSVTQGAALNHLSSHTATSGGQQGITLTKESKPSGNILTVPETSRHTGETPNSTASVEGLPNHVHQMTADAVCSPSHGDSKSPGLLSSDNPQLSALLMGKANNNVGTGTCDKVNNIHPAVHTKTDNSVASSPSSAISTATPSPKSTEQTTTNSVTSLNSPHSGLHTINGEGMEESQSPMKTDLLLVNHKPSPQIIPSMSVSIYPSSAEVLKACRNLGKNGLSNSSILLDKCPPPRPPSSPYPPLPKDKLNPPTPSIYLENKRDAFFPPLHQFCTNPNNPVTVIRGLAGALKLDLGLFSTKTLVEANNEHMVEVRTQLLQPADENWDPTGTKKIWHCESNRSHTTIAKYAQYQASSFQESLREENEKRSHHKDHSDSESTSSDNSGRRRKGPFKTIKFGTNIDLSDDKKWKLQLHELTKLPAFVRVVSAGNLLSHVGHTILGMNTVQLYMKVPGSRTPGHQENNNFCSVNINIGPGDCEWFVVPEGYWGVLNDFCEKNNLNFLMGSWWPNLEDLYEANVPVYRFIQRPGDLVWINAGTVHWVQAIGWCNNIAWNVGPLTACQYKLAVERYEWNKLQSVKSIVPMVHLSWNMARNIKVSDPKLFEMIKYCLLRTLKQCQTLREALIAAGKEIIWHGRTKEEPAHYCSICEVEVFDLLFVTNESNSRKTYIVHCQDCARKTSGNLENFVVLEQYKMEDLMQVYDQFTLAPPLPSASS

For `O=C(O)CCNc1cc(N2CCc3ccccc3CC2)nc(-c2ccccn2)n1` [GSK-J1], the “more active against KDM5C than against KDM5B” value [1] is given as ~ 8.5 fold.

For `Clc1ccc(N/N=C(\c2ccccc2)c2ccccn2)nc1` [JIB-04], the “increased potency against KDM5B compared to KDM5C” value [1] is listed as ~ 8 fold.

In the case of `CCN(CCN(C)C)C(=O)CNCc1cc(C(=O)O)ccn1` [KDM5-C49], the “IC50, full-length KDM5A” value [2] is reported as “nanomolar range”, the “IC50, full-length KDM5B” value [3] is reported as “nanomolar range” and the “IC50, full-length KDM5C” value [4] is reported as “nanomolar range”. For the same compound, the “inhibition of KDM6A activity” value [5] was ≤ 50%, the “inhibition of KDM6B activity” value [6] was ≤ 50% and the “weaker potency against KDM4A catalytic domain than against KDM5B catalytic domain or full length KDM5B” value [7] was ~ 10 fold.

In the case of `CCOC(=O)c1ccnc(CNCC(=O)N(CC)CCN(C)C)c1` [KDM5-C70], the “H3K4me2/me1, H3K27me3, H3K9me3/H3K36me3 levels” value [8] is reported as “little impact”, the “global levels of H3K4me3” value [8] is reported as “significantly increased” and the “H3K4me2/me1, H3K27me3, H3K9me3/H3K36me3 levels” value [9] is reported as “little impact”. For the same compound, the “global levels of H3K4me3” value [9] was “significantly increased”, the “growth inhibited (colony formation)” value [10] was 85% and the “growth inhibited (colony formation)” value [11] was 97%. For the same compound, the “growth inhibited (colony formation)” value [12] was 70%, the “effect on colony formation” value [13] was “none were significantly affected” and the “effect on colony formation” value [14] was “none were significantly affected”. The “effect on colony formation” value [15] was “none were significantly affected”, the “expression of MT1F mRNA” value [16] was “increase” and the “expression of MT1H mRNA” value [16] was “increase”.
